Source: ChEMBL document CHEMBL4406880, “Design, synthesis, and bioactivity of dihydropyrimidine derivatives as kinesin spindle protein inhibitors” (Bioorg Med Chem, 2019)

Tests used:
Format in all cases: functional
[1] = test system: UACC-62; assay: Growth inhibition of human UACC62 cells assessed as growth percentage at 10 uM incubated for 48 hrs by sulforhodamine B assay relative to control; settings: UACC-62, 48 h, read-out: Activity
In short: (§1)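 NCI-60 single-dose screen. Cells were grown in RPMI 1640 with 5% FBS and 2 mM L-glutamine and plated at 5,000–40,000 cells/well. After an overnight preincubation at 37 °C in 5% CO2, compound was added at a final 10 µM from a DMSO stock, with DMSO/PBS controls. After 48 h, cells were TCA-fixed and stained with 0.4% SRB, and absorbance was read at 515 nm. Growth is given as a percentage of untreated control.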

[2] = test system: ACHN; assay: Growth inhibition of human ACHN cells assessed as growth percentage at 10 uM incubated for 48 hrs by sulforhodamine B assay relative to control; settings: read-out: Activity
In short: (§2)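 NCI-60 one-dose screen: cells in RPMI 1640 with 5% FBS and 2 mM L-glutamine, plated at 5,000–40,000 cells/well and preincubated 24 h at 37 °C, 5% CO2. Compound is added from a DMSO stock to a final 10 µM and incubated 48 h. Cells are TCA-fixed and stained with sulforhodamine B, read at 515 nm. Output is % growth versus untreated control, with a time-zero plate.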

[3] = test system: SK-MEL-2; assay: Growth inhibition of human SK-MEL-2 cells assessed as growth percentage at 10 uM incubated for 48 hrs by sulforhodamine B assay relative to control; settings: SK-MEL-2, 48 h, read-out: Activity; in short: as §1
[4] = test system: SN12C; assay: Growth inhibition of human SN12C cells assessed as growth percentage at 10 uM incubated for 48 hrs by sulforhodamine B assay relative to control; settings: read-out: Activity; in short: as §1
[5] = test system: NCI-H522; assay: Growth inhibition of human NCI-H522 cells assessed as growth percentage at 10 uM incubated for 48 hrs by sulforhodamine B assay relative to control; settings: NCI-H522, 48 h, read-out: Activity
In short: (§3)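 NCI-60 one-dose screen. Cells in RPMI 1640 with 5% FBS and 2 mM L-glutamine, seeded at 5,000–40,000 cells/well according to doubling time, and preincubated overnight at 37 °C, 5% CO2. A time-zero plate was TCA-fixed at drug addition. Compound from DMSO stock, final 10 µM, 48 h; DMSO vehicle controls. Fixation with TCA, 10% final (16% for suspension cells). SRB stain, Tris solubilization, A515. Result given as % growth versus untreated cells.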

[6] = test system: SNB-75; assay: Growth inhibition of human SNB75 cells assessed as growth percentage at 10 uM incubated for 48 hrs by sulforhodamine B assay relative to control; settings: SNB-75, 48 h, read-out: Activity; in short: as §1
[7] = test system: SW-620; assay: Growth inhibition of human SW620 cells assessed as growth percentage at 10 uM incubated for 48 hrs by sulforhodamine B assay relative to control; settings: SW-620, 48 h, read-out: Activity; in short: as §1
[8] = test system: Malme-3M; assay: Growth inhibition of human MALME-3M cells assessed as growth percentage at 10 uM incubated for 48 hrs by sulforhodamine B assay relative to control; settings: read-out: Activity; in short: as §3
[9] = test system: LOX IMVI; assay: Growth inhibition of human LOXIMVI cells assessed as growth percentage at 10 uM incubated for 48 hrs by sulforhodamine B assay relative to control; settings: read-out: Activity; in short: as §3
[10] = test system: PC-3; assay: Growth inhibition of human PC3 cells assessed as growth percentage at 10 uM incubated for 48 hrs by sulforhodamine B assay relative to control; settings: PC-3, 48 h, read-out: Activity; in short: as §1
[11] = test system: KM12; assay: Growth inhibition of human KM12 cells assessed as growth percentage at 10 uM incubated for 48 hrs by sulforhodamine B assay relative to control; settings: KM12, 48 h, read-out: Activity; in short: as §3
[12] = test system: SF-295; assay: Growth inhibition of human SF295 cells assessed as growth percentage at 10 uM incubated for 48 hrs by sulforhodamine B assay relative to control; settings: SF-295, 48 h, read-out: Activity; in short: as §1
[13] = test system: HCT-116; assay: Growth inhibition of human HCT116 cells assessed as growth percentage at 10 uM incubated for 48 hrs by sulforhodamine B assay relative to control; settings: HCT-116, 48 h, read-out: Activity; in short: as §2
[14] = test system: SF-268; assay: Growth inhibition of human SF268 cells assessed as growth percentage at 10 uM incubated for 48 hrs by sulforhodamine B assay relative to control; settings: SF-268, 48 h, read-out: Activity; in short: as §1
[15] = test system: OVCAR-4; assay: Growth inhibition of human OVCAR4 cells assessed as growth percentage at 10 uM incubated for 48 hrs by sulforhodamine B assay relative to control; settings: OVCAR-4, 48 h, read-out: Activity; in short: as §3
[16] = test system: OVCAR-5; assay: Growth inhibition of human OVCAR5 cells assessed as growth percentage at 10 uM incubated for 48 hrs by sulforhodamine B assay relative to control; settings: OVCAR-5, 48 h, read-out: Activity; in short: as §1
[17] = test system: K562; assay: Growth inhibition of human K562 cells assessed as growth percentage at 10 uM incubated for 48 hrs by sulforhodamine B assay relative to control; settings: K562, 48 h, read-out: Activity; in short: as §3
[18] = test system: NCI-H322M; assay: Growth inhibition of human NCI-H322M cells assessed as growth percentage at 10 uM incubated for 48 hrs by sulforhodamine B assay relative to control; settings: read-out: Activity; in short: as §3
[19] = test system: EKVX; assay: Growth inhibition of human EKVX cells assessed as growth percentage at 10 uM incubated for 48 hrs by sulforhodamine B assay relative to control; settings: read-out: Activity; in short: as §2
[20] = test system: M14; assay: Growth inhibition of human M14 cells assessed as growth percentage at 10 uM incubated for 48 hrs by sulforhodamine B assay relative to control; settings: M14, 48 h, read-out: Activity; in short: as §3
[21] = test system: NCI-H226; assay: Growth inhibition of human NCI-H226 cells assessed as growth percentage at 10 uM incubated for 48 hrs by sulforhodamine B assay relative to control; settings: NCI-H226, 48 h, read-out: Activity; in short: as §3
[22] = test system: SK-OV-3; assay: Growth inhibition of human SKOV3 cells assessed as growth percentage at 10 uM incubated for 48 hrs by sulforhodamine B assay relative to control; settings: SK-OV-3, 48 h, read-out: Activity; in short: as §1
[23] = test system: NCI-H460; assay: Growth inhibition of human NCI-H460 cells assessed as growth percentage at 10 uM incubated for 48 hrs by sulforhodamine B assay relative to control; settings: NCI-H460, 48 h, read-out: Activity; in short: as §3
[24] = test system: SK-MEL-5; assay: Growth inhibition of human SK-MEL-5 cells assessed as growth percentage at 10 uM incubated for 48 hrs by sulforhodamine B assay relative to control; settings: SK-MEL-5, 48 h, read-out: Activity; in short: as §1
[25] = test system: U-251; assay: Growth inhibition of human U251 cells assessed as growth percentage at 10 uM incubated for 48 hrs by sulforhodamine B assay relative to control; settings: U-251, 48 h, read-out: Activity; in short: as §1
[26] = test system: A498; assay: Growth inhibition of human A498 cells assessed as growth percentage at 10 uM incubated for 48 hrs by sulforhodamine B assay relative to control; settings: A498, 48 h, read-out: Activity; in short: as §2

SMILES	growth at 10 µM [1] [%]	growth at 10 µM [2] [%]	growth at 10 µM [3] [%]	growth at 10 µM [4] [%]	growth at 10 µM [5] [%]	growth at 10 µM [6] [%]	growth at 10 µM [7] [%]	growth at 10 µM [8] [%]	growth at 10 µM [9] [%]	growth at 10 µM [10] [%]	growth at 10 µM [11] [%]	growth at 10 µM [12] [%]	growth at 10 µM [13] [%]	growth at 10 µM [14] [%]	growth at 10 µM [15] [%]	growth at 10 µM [16] [%]	growth at 10 µM [17] [%]	growth at 10 µM [18] [%]	growth at 10 µM [19] [%]	growth at 10 µM [20] [%]	further results
CC(=O)C1=C(C)NC(=O)NC1c1ccc2c(c1)OCO2 (racemic)	98.9	108	110	102	91.1	94.1	104	104	96.4	99	110	106	108	107	108	102	104	104	101	104	growth at 10 µM [21]: 99.6%; growth at 10 µM [22]: 103%; growth at 10 µM [23]: 114%; growth at 10 µM [24]: 100%; growth at 10 µM [25]: 100%; growth at 10 µM [26]: 120%
CC1=C(C(=O)c2ccccc2)C(c2ccc3c(c2)OCO3)NC(=S)N1 (racemic)	51.6	45.5	60.5	51.4	38.3	-1.4	24.2	54.5	36.2	61.5	20	51.2	20.1	75.8	82.3	72.5	24.6	67.7	73.5	34.6	growth at 10 µM [21]: 66.5%; growth at 10 µM [22]: 51.6%; growth at 10 µM [23]: 8.05%; growth at 10 µM [24]: 28.2%; growth at 10 µM [25]: 37.5%; growth at 10 µM [26]: -12.5%
CC(=O)C1=C(C)NC(=S)NC1c1ccc2c(c1)OCO2 (racemic)	98.6	103	106	104	92.3	90.1	106	108	98.7	98.1	109	104	104	100	103	101	98.6	112	106	107	growth at 10 µM [21]: 102%; growth at 10 µM [22]: 102%; growth at 10 µM [23]: 109%; growth at 10 µM [24]: 100%; growth at 10 µM [25]: 98.2%; growth at 10 µM [26]: 115%
CC1=C(C(=O)OCC(C)C)C(c2ccc3c(c2)OCO3)NC(=O)N1 (racemic)	98.5	105	104	105	91.1	100	113	99.8	96.5	92.2	104	99.5	105	101	104	104	113	115	95.5	105	growth at 10 µM [21]: 93.1%; growth at 10 µM [22]: 108%; growth at 10 µM [23]: 113%; growth at 10 µM [24]: 101%; growth at 10 µM [25]: 99.8%; growth at 10 µM [26]: 121%
COCCOC(=O)C1=C(C)NC(=O)NC1c1ccc2c(c1)OCO2 (racemic)	96	107	104	102	91.8	89.6	97	99.8	98.6	98.8	102	98.5	107	98	94.4	101	97.4	107	99.1	104	growth at 10 µM [21]: 98%; growth at 10 µM [22]: 98.8%; growth at 10 µM [23]: 105%; growth at 10 µM [24]: 100%; growth at 10 µM [25]: 98.3%; growth at 10 µM [26]: 87%
CC1=C(C(=O)OCc2ccccc2)C(c2ccc3c(c2)OCO3)NC(=O)N1 (racemic)	86.6	99.4	101	101	87.7	96	109	101	97.9	84.5	105	95.3	88.3	99.8	91	106	107	104	95.8	97.4	growth at 10 µM [21]: 95.9%; growth at 10 µM [22]: 105%; growth at 10 µM [23]: 109%; growth at 10 µM [24]: 89.8%; growth at 10 µM [25]: 99.5%; growth at 10 µM [26]: 105%
CC(=O)N1C(=S)NC(C)=C(C(=O)OC(C)C)C1c1ccc2c(c1)OCO2 (racemic)	95.6	106	110	93.1	78	97.2	102	98.4	98.8	87.2	99.7	99.4	93.8	100	100	107	83.2	99.5	99.7	96.8	growth at 10 µM [21]: 94.8%; growth at 10 µM [22]: 104%; growth at 10 µM [23]: 110%; growth at 10 µM [24]: 100%; growth at 10 µM [25]: 92.6%; growth at 10 µM [26]: 114%
